These results are taken from PubChem BioAssay.

SMILES strings stand for the structures. The source made the active and inactive calls.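 How the source made its calls, unless noted: active means viability at or below 30% in both replicate assays; inconclusive means viability at or below 30% in just one of the two assays; inactive means the rest.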

Assay [1] is described as follows: HUVEC growth inhibition – cell-based, human, primary screen (AID 575).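 Further: 100% = median of untreated cell wells with 0.1% DMSO on each plate.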 The note with it: HUVEC proliferation, CellTiter-Glo luminescence, 72 h; at 10 µM; stronger effect = lower value. In outline: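 System: primary human umbilical vein endothelial cells; Quantity: 1250 endothelial cells in each well; Buffer or medium: supplemented EBM, 2% fetal bovine serum; Doses: one dose, 10 µM final, 0.1% DMSO; Incubation: 72 h compound incubation; Technique: ATP-based CellTiter-Glo luminescent read; Evaluation: percent of median DMSO-control luminescence; Controls: vehicle and MePR control wells.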
In general terms: In ATP-based viability assays light output follows the ATP content of the culture.

The nature of assay [2]: H69AR cell proliferation blockers – human, duplicate replicates, primary screen (AID 580;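 active means viability at or under a set limit in both replicates, limit being median viability minus 3 SD, cut at about 48% in these data, passing the limit was not always enough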;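 further: 100% = mean luminescence of untreated wells and 0% = no signal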). The note with it: H69AR lung tumor cells viability, ATP luminescence, 72 h; at 10 µM; stronger effect = lower value.
Assay [3] in a line: MRP1 drug-resistance reversers in H69AR cells – cell-based, doxorubicin co-treatment, pilot screen (AID 601;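 active means viability loss from added drug above about 55%, and viability with drug at most 40%, in both replicates, limit read from the data, passing the limit was not always enough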). The note with it: CellTiter-Glo, 72 h, at 10 µM; for differential viability (reversal): stronger effect = higher value.
A short description of assay [4]: yeast transport mutant growth inhibition pilot in 384-well plates, post-Golgi transport modulator project (AID 636; in the data active means inhibition above about 31%). To be noted: absorbance 615 nm, about 18 h, stronger effect = higher value.
Assay [5] in a line: growth suppression of yeast trafficking mutant, preliminary HTS, modulators of trafficking downstream of Golgi apparatus project, 1536-format plate, OD 615 nm (AID 637; in the data active means inhibition above about 30%). The note with it: yeast transport mutant growth, absorbance 615 nm, 18 h; stronger effect = higher value.
[6] abbreviates: H69AR cells + 2 uM doxorubicin, measured here: viability with 2 uM doxorubicin, stronger effect = lower value.
[7] abbreviates: H69AR cells, compound alone cytotoxicity.

For orientation: viability means a read-out of living cells in per cent, often relative to untreated cells. Broadly, the inhibition is the relative decrease from the control value, in per cent. Consider `COc1ccc(S(=O)(=O)N2CCC(C(=O)NCc3ccco3)CC2)cc1`, for which the viability in assay [1] was 93.8% (inactive); in assay [2], 86.6% (inactive); in assay [3] (setting [6]) it was 88.5%; in assay [3] (setting [7]) it was 86.6%. The differential viability (reversal) in assay [3] (H69AR cells + 2 uM doxorubicin) was -1.91% (inactive). In addition, the values for the inhibition in assay [4] and in assay [5] were -4.53% (inactive) and -3.97% (inactive), respectively.
In the case of `Cn1c(Cc2cccs2)nnc1SCC(=O)N1CCc2ccccc21`, the viability in assay [1] is 94.1% (inactive); in assay [2] it was 84.3% (inactive); in assay [3] (setting [6]), 94%; in assay [3] (setting [7]) it was 84.3%. Besides, the differential viability (reversal) in assay [3] (H69AR cells + 2 uM doxorubicin) was -9.72% (inactive). Further, the inhibition was -0.66% (inactive) in assay [4] and -8.1% (inactive) in assay [5].
For the compound `O=C(O)C1CSC2c3ccccc3C(=O)N12` (stereo not given), the viability in assay [1] is 104% (inactive); in assay [2] it was 103% (inactive); in assay [3] (setting [6]) it was 87.6%; in assay [3] (setting [7]) it was 103%. Besides, the differential viability (reversal) in assay [3] (H69AR cells + 2 uM doxorubicin) was 15.4% (inactive). The inhibition in assay [4] is -1.04% (inactive); in assay [5], 3.81% (inactive).
Turning to `CC(C)CN1C(=O)c2ccc(C(=O)Nc3nccs3)cc2C1=O`, the viability was 90.8% (inactive) in assay [1], 104% (inactive) in assay [2], 82.6% in assay [3] (setting [6]) and 104% in assay [3] (setting [7]). The differential viability (reversal) in assay [3] (H69AR cells + 2 uM doxorubicin) was 21.4% (inactive). Also, the results for the inhibition in assay [4] and in assay [5] were 0.39% (inactive) and 0.63% (inactive), respectively.
For `COC(=O)c1cc(-c2c(C)nn(-c3ccccc3)c2C)n[nH]1`, the viability in assay [1] is 97.8% (inactive); in assay [2], 101% (inactive); in assay [3] (setting [6]), 104%; in assay [3] (setting [7]), 101%. For the same compound, in assay [3] (H69AR cells + 2 uM doxorubicin), the differential viability (reversal) is -2.79% (inactive). In addition, the inhibition in assay [4] is -2.63% (inactive); in assay [5], -4.76% (inactive).
As to `Cc1ccccc1NS(=O)(=O)c1ccc(NC(=O)c2ccco2)cc1`, the viability in assay [1] is 90% (inactive); in assay [2], 89.2% (inactive); in assay [3] (setting [6]), 89.7%; in assay [3] (setting [7]) it was 89.2%. In assay [3] (H69AR cells + 2 uM doxorubicin), the differential viability (reversal) is -0.49% (inactive). Besides, the figures for the inhibition in assay [4] and in assay [5] were -2.34% (inactive) and -2.38% (inactive), respectively.
As to `Nc1nc(-c2ccc(Cl)cc2)cc(C(F)(F)F)n1`, the viability in assay [1] is 107% (inactive); in assay [2] it was 105% (inactive); in assay [3] (setting [6]), 91.3%; in assay [3] (setting [7]), 105%. For the same compound, the differential viability (reversal) in assay [3] (H69AR cells + 2 uM doxorubicin) is 13.3% (inactive). For the same compound, the results for the inhibition in assay [4] and in assay [5] were -1.82% (inactive) and -1.11% (inactive), respectively.
In the case of `O=C(O)c1ccc(-n2nc(C(F)(F)F)c3c2-c2ccoc2CC3)cc1`, the viability in assay [1] is 70.8% (inactive); in assay [2], 97% (inactive); in assay [3] (setting [6]) it was 87.9%; in assay [3] (setting [7]), 97%. Besides, the differential viability (reversal) in assay [3] (H69AR cells + 2 uM doxorubicin) was 9.15% (inactive). Further, the inhibition in assay [4] is 0.39% (inactive); in assay [5], -1.43% (inactive).
For the compound `Cc1c(C(=O)Nc2ccncc2)oc2c1C(=O)CC(C)(C)C2`, the viability is 95.9% (inactive) in assay [1], 91.3% (inactive) in assay [2], 96.6% in assay [3] (setting [6]) and 91.3% in assay [3] (setting [7]). The differential viability (reversal) in assay [3] (H69AR cells + 2 uM doxorubicin) was -5.27% (inactive). Further, the inhibition in assay [4] is -8.4% (inactive); in assay [5] it was -1.43% (inactive).
`COc1cccc(OC)c1OCCCSc1nc(C)cc(=O)[nH]1`: the viability in assay [1] was 107% (inactive); in assay [2], 91.1% (inactive); in assay [3] (setting [6]), 96.2%; in assay [3] (setting [7]), 91.1%. In addition, the differential viability (reversal) in assay [3] (H69AR cells + 2 uM doxorubicin) is -5.15% (inactive). Besides, the figures for the inhibition in assay [4] and in assay [5] were -4% (inactive) and -5.56% (inactive), respectively.
As for `Cn1nc(-c2ccc(C(=O)NCC3CCCO3)cc2)c2ccccc2c1=O` (stereo not given), the viability in assay [1] was 88.3% (inactive); in assay [2], 84.7% (inactive); in assay [3] (setting [6]), 71.2%; in assay [3] (setting [7]), 84.7%. Further, the differential viability (reversal) in assay [3] (H69AR cells + 2 uM doxorubicin) was 13.5% (inactive). The values for the inhibition in assay [4] and in assay [5] were -3.12% (inactive) and 7.14% (inactive), respectively.
Take `CCOc1cc(C)c(C(C)C)cc1S(=O)(=O)N1CCN(C)CC1`: the viability is 96.1% (inactive) in assay [1], 96.2% (inactive) in assay [2], 93.2% in assay [3] (setting [6]) and 96.2% in assay [3] (setting [7]). In addition, in assay [3] (H69AR cells + 2 uM doxorubicin), the differential viability (reversal) is 2.99% (inactive). The figures for the inhibition in assay [4] and in assay [5] were 1.84% (inactive) and -5.71% (inactive), respectively.
For the compound `CN(CC(=O)Nc1ccncc1)S(=O)(=O)c1ccccc1`, the viability in assay [1] was 110% (inactive); in assay [2], 95.8% (inactive); in assay [3] (setting [6]), 83.9%; in assay [3] (setting [7]), 95.8%. Moreover, in assay [3] (H69AR cells + 2 uM doxorubicin), the differential viability (reversal) was 11.9% (inactive). Also, the figures for the inhibition in assay [4] and in assay [5] were -7.63% (inactive) and -0.63% (inactive), respectively.
With `CCOc1ccc(OCc2cccc(C(=O)N3CCCC3)c2)cc1`, the viability in assay [1] is 110% (inactive); in assay [2], 92.9% (inactive); in assay [3] (setting [6]) it was 86%; in assay [3] (setting [7]), 92.9%. In addition, in assay [3] (H69AR cells + 2 uM doxorubicin), the differential viability (reversal) is 6.89% (inactive). Also, the inhibition is -4.13% (inactive) in assay [4] and -3.49% (inactive) in assay [5].
Regarding `O=C(c1ccc(-c2ccccc2)cc1)N1CCC(C(=O)N2CCCC2)CC1`, the viability was 97.3% (inactive) in assay [1], 104% (inactive) in assay [2], 91.4% in assay [3] (setting [6]) and 104% in assay [3] (setting [7]). For the same compound, the differential viability (reversal) in assay [3] (H69AR cells + 2 uM doxorubicin) was 12.4% (inactive). For the same compound, the inhibition in assay [4] is -6.67% (inactive); in assay [5], 5.71% (inactive).
On to `Cc1nnc(SCC(=O)N2CCC(C(N)=O)CC2)s1`, for which the viability in assay [1] is 93.5% (inactive); in assay [2], 91.2% (inactive); in assay [3] (setting [6]), 99.8%; in assay [3] (setting [7]), 91.2%. Moreover, the differential viability (reversal) in assay [3] (H69AR cells + 2 uM doxorubicin) is -8.62% (inactive). The inhibition was -1.2% (inactive) in assay [4] and -5.24% (inactive) in assay [5].
Turning to `Cc1nnc(NC2CCCCC2)[nH]c1=O`, the viability in assay [1] was 87.5% (inactive); in assay [2] it was 87.1% (inactive); in assay [3] (setting [6]), 80.3%; in assay [3] (setting [7]) it was 87.1%. In addition, the differential viability (reversal) in assay [3] (H69AR cells + 2 uM doxorubicin) was 6.85% (inactive). For the same compound, the results for the inhibition in assay [4] and in assay [5] were -5.19% (inactive) and 3.02% (inactive), respectively.
As to `Cn1c(Cc2csc(N)n2)nnc1SCC(=O)NC1CCCCC1`, the viability in assay [1] is 112% (inactive); in assay [2] it was 96.8% (inactive); in assay [3] (setting [6]), 103%; in assay [3] (setting [7]) it was 96.8%. Also, in assay [3] (H69AR cells + 2 uM doxorubicin), the differential viability (reversal) is -5.84% (inactive). Also, the inhibition in assay [4] is 0.92% (inactive); in assay [5], -0.63% (inactive).
Consider `CN(C)S(=O)(=O)n1cnc(-c2ccccc2)c1-c1ccccc1`, for which the viability is 99.8% (inactive) in assay [1], 98.3% (inactive) in assay [2], 102% in assay [3] (setting [6]) and 98.3% in assay [3] (setting [7]). For the same compound, the differential viability (reversal) in assay [3] (H69AR cells + 2 uM doxorubicin) was -3.79% (inactive). In addition, the inhibition in assay [4] is -1.32% (inactive); in assay [5], -2.86% (inactive).
As for `O=S1(=O)C=CC(Nc2cccc(Cl)c2)C1` (stereo not given), the viability in assay [1] was 76.3% (inactive); in assay [2] it was 65.7% (inactive); in assay [3] (setting [6]), 65.9%; in assay [3] (setting [7]), 65.7%. The differential viability (reversal) in assay [3] (H69AR cells + 2 uM doxorubicin) is -0.23% (inactive). Further, the figures for the inhibition in assay [4] and in assay [5] were -3.68% (inactive) and 4.29% (inactive), respectively.
